Laboratory results reported in ChEMBL document CHEMBL1811872, “Tryptophan 2,3-dioxygenase (TDO) inhibitors. 3-(2-(pyridyl)ethenyl)indoles as potential anticancer immunomodulators” (J Med Chem, 2011).
Converted amounts (≈) assume the structure as drawn.

Key:
[1] = molecular target: Tryptophan 2,3-dioxygenase (Mus musculus, UniProt P48776); assay: Inhibition of mouse TDO expressed in mouse P815B cells assessed as inhibition of tryptophan catabolism by measuring kynurenine production after 8 hrs by HPLC analysis; format: cell-based
Tryptophan 2,3-dioxygenase (Mus musculus, UniProt P48776), sequence (P48776 whole entry): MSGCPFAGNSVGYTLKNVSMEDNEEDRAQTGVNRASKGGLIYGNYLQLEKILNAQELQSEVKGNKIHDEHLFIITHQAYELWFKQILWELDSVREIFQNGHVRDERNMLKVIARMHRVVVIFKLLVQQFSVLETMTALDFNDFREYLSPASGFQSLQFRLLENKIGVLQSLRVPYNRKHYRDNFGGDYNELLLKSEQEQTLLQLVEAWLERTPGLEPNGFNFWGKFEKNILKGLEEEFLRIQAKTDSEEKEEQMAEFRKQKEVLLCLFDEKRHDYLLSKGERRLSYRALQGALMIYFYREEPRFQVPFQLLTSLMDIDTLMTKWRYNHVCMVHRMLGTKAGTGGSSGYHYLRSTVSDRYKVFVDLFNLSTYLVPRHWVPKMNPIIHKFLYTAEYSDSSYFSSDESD

[2] = Cytotoxicity against mouse P815B cells […] by MTT assay; format: functional; conditions: read-out: LD50 (the source's name)
[3] = Chemical stability of the compound in phosphate buffered saline assessed as compound remaining at pH 7.4 after 1.5 hrs; format: physicochemical; conditions: read-out: Stability
In short: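 Compound was incubated in phosphate-buffered saline, pH 7.4, for 1.5 h; read-out was the percentage of compound recovered.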

[4] = Plasma concentration in DBA/2 mouse at 160 mg/kg/day, po administered for 7 days with water; format: ADME, organism-based; design: route oral
In short: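 DBA/2 mice received the compound dissolved in drinking water (1 mg/mL) ad libitum. Mean water intake was 4.0 mL/mouse/day, giving about 160 mg/kg/day. Plasma levels of compound, L-Trp and kynurenine were measured at days 0, 1, 2 and 7.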

[5] = Solubility of the compound in phosphate buffered saline at pH 7.4; format: physicochemical
In short: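 Solubility was measured experimentally in phosphate buffer (PBS), pH 7.4, at room temperature.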

[6] = molecular target: Tryptophan 2,3-dioxygenase (Homo sapiens, UniProt P48775); assay: Competitive inhibition of human recombinant TDO expressed in Escherichia coli BL21 using L-tryptophan as substrate by measuring conversion of N-formylkynurenine into kynurenine after 30 mins by Michaelis-Menten steady state analysis
Tryptophan 2,3-dioxygenase (Homo sapiens, UniProt P48775), sequence (P48775 whole entry): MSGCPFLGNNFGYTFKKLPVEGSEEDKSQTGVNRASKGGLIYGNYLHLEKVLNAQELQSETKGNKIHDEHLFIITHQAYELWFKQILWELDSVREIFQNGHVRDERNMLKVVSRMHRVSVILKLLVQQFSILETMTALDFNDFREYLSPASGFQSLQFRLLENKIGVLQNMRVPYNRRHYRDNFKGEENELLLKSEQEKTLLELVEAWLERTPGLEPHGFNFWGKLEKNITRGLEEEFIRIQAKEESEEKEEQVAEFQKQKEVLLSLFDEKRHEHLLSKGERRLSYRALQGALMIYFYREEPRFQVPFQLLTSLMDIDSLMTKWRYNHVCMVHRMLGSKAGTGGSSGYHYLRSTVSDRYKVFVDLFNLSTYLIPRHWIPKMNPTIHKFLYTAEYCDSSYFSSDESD

Row | Compound | IC50 [1] [µM] | CC50 [2] [µM] | also measured
1 | C/C=C/c1c[nH]c2ccccc12 | > 80 | > 80 | –
2 | Fc1ccc2c(/C=C/c3cccc(Cl)c3)c[nH]c2c1 | > 200 | > 200 | –
3 | C(=C\c1ccc2[nH]ccc2c1)/c1cccnc1 | > 200 | > 80 | –
4 | Fc1ccc2c(/C=C/c3cccnc3)c[nH]c2c1 | 1 | > 80 | remaining at 1.5 h [3]: 67.6%; concentration at 168 h [4]: 100 nM; solubility [5]: 92 µM (≈ 21.9 µg/mL)
5 | N#Cc1cccc(/C=C/c2c[nH]c3cc(F)ccc23)c1 | 1 | 20 | –
6 | COC(=O)c1cccc2[nH]cc(/C=C/c3cccnc3)c12 | > 200 | > 200 | –
7 | Fc1cccc2c(/C=C/c3cccnc3)c[nH]c12 | 50 | > 400 | –
8 | Fc1ccc2c(/C=C/c3ccncc3)c[nH]c2c1 | 3 | 200 | –
9 | Clc1ccc2[nH]cc(/C=C/c3cccnc3)c2c1 | 20 | > 80 | –
10 | COc1ccc2c(/C=C/c3cccnc3)c[nH]c2c1 | > 200 | > 200 | –
11 | O=[N+]([O-])c1cccc(/C=C/c2c[nH]c3cc(F)ccc23)c1 | 3 | 40 | –
12 | C(=C\c1c[nH]c2ccccc12)/c1nnn[nH]1 | 10 | > 80 | –
13 | Fc1ccc2c(/C=C/c3ccccc3)c[nH]c2c1 | 40 | 40 | –
14 | C(=C\c1c[nH]cn1)/c1cccnc1 | > 200 | > 80 | –
15 | Fc1ccc2c(/C=C/c3ccccn3)c[nH]c2c1 | 3 | 100 | –
16 | N#CCCc1c[nH]c2ccccc12 | > 80 | > 80 | –
17 | N#C/C=C/c1c[nH]c2cc(F)ccc12 | 3 | > 80 | –
18 | Fc1cccc(/C=C/c2c[nH]c3cc(F)ccc23)c1 | 10 | 40 | –
19 | Brc1ccc2[nH]cc(/C=C/c3cccnc3)c2c1 | 40 | 20 | –
20 | COc1ccc2[nH]cc(/C=C/c3cccnc3)c2c1 | 40 | > 80 | –
21 | Brc1ccc2c(/C=C/c3cccnc3)c[nH]c2c1 | > 200 | > 200 | –
22 | C(=C\c1n[nH]c2ccccc12)/c1cccnc1 | > 200 | > 80 | –
23 | O=C(O)c1ccc2[nH]cc(/C=C/c3cccnc3)c2c1 | > 200 | > 200 | –
24 | N#C/C=C\c1c[nH]c2ccccc12 | > 80 | > 80 | –
25 | O=[N+]([O-])c1ccc2[nH]cc(/C=C/c3cccnc3)c2c1 | > 200 | > 200 | –

Row | Compound | IC50 [1] [µM] | CC50 [2] [µM] | also measured
26 | c1ccc2c(Cc3nnn[nH]3)c[nH]c2c1 | > 80 | > 80 | –
27 | Fc1ccc2c(/C=C/c3ccc4ccccc4c3)c[nH]c2c1 | > 200 | > 200 | –
28 | Clc1cccc2[nH]cc(/C=C/c3cccnc3)c12 | > 40 | 40 | –
29 | O=C(O)/C=C/c1c[nH]c2cc(F)ccc12 | 3 | > 400 | remaining at 1.5 h [3]: 92.9%; Ki [6]: 32.4 µM; concentration at 168 h [4]: 1400 nM; solubility [5]: > 300 µM
30 | O=[N+]([O-])c1cccc2[nH]cc(/C=C/c3cccnc3)c12 | > 200 | > 200 | –
31 | c1ccc2c(-c3nnn[nH]3)c[nH]c2c1 | > 80 | > 80 | –
32 | COC(=O)c1ccc2c(/C=C/c3cccnc3)c[nH]c2c1 | > 200 | > 200 | –
33 | C(=C\c1c(-c2ccccc2)[nH]c2ccccc12)/c1cccnc1 | > 200 | > 200 | –
34 | Cc1cccc2c(/C=C/c3cccnc3)c[nH]c12 | > 200 | > 200 | –
35 | N#CSCCc1c[nH]c2ccccc12 | 44 | > 80 | –
36 | OC/C=C/c1c[nH]c2cc(F)ccc12 | 80 | 100 | –
37 | C(=C\c1c[nH]c2ncccc12)/c1cccnc1 | 18 | > 80 | –
38 | N#Cc1c[nH]c2ccccc12 | > 80 | > 80 | –
39 | N#Cc1ccc2[nH]cc(/C=C/c3cccnc3)c2c1 | > 200 | > 200 | –
40 | O=C(O)C(=Cc1c[nH]c2cc(F)ccc12)C(=O)O | > 80 | > 80 | –
41 | COc1cccc2c(/C=C/c3cccnc3)c[nH]c12 | > 200 | > 200 | –
42 | C(=C\c1c[nH]c2ccccc12)/c1ccccn1 | 20 | > 100 | –
43 | COC(=O)c1ccc2[nH]cc(/C=C/c3cccnc3)c2c1 | > 200 | > 200 | –
44 | Brc1cccc2[nH]cc(/C=C/c3cccnc3)c12 | > 200 | > 200 | –
45 | O=C(O)/C=C/c1c[nH]c2ccccc12 | 18 | > 400 | –
46 | C(=C\c1c[nH]c2ccncc12)/c1cccnc1 | > 200 | > 80 | –
47 | C(=C\c1ccc2ccccc2c1)/c1cccnc1 | > 200 | > 80 | –
48 | c1ccc2c(CCc3nnn[nH]3)c[nH]c2c1 | > 80 | > 80 | –
49 | N#Cc1cccc2[nH]cc(/C=C/c3cccnc3)c12 | > 200 | > 200 | –
50 | N#C/C(=C\c1c[nH]c2cc(F)ccc12)c1ccccc1 | > 80 | > 80 | –

Row | Compound | IC50 [1] [µM] | CC50 [2] [µM] | also measured
51 | COc1cccc(/C=C/c2c[nH]c3cc(F)ccc23)c1 | 10 | 40 | –
52 | C(=C\c1c[nH]c2ccccc12)/c1ccncc1 | 20 | > 100 | –
53 | c1cncc(CCCc2c[nH]c3ccccc23)c1 | > 200 | > 200 | –
54 | Brc1cccc2c(/C=C/c3cccnc3)c[nH]c12 | > 20 | 20 | –
55 | Clc1cccc2c(/C=C/c3cccnc3)c[nH]c12 | > 200 | > 200 | –
56 | COC(=O)/C=C/c1c[nH]c2cc(F)ccc12 | 2 | 40 | –
57 | Fc1ccc(-c2n[nH]cc2/C=C/c2cccnc2)cc1 | > 200 | > 80 | –
58 | Fc1ccc2[nH]cc(/C=C/c3cccnc3)c2c1 | 5 | > 80 | –
59 | Cc1ccc2[nH]cc(/C=C/c3cccnc3)c2c1 | > 200 | > 200 | –
60 | C(=C\c1c[nH]c2ccccc12)/c1cccnc1 | 1 | > 80 | –
61 | c1cncc(CCc2c[nH]c3ccccc23)c1 | 80 | > 80 | –
62 | Cn1cc(/C=C/c2cccnc2)c2ccc(F)cc21 | > 200 | > 200 | –
63 | CCOC(=O)/C(C#N)=C/c1c[nH]c2cc(F)ccc12 | > 80 | > 80 | –
64 | Fc1cccc2[nH]cc(/C=C/c3cccnc3)c12 | 10 | > 80 | –
65 | C(#Cc1c[nH]c2ccccc12)c1cccnc1 | 6 | 200 | –
66 | Clc1ccc2c(/C=C/c3cccnc3)c[nH]c2c1 | 20 | > 40 | –
67 | Cc1ccc2c(/C=C/c3cccnc3)c[nH]c2c1 | > 200 | > 200 | –
68 | C(=C\c1c[nH]c2c1ccc1ccccc12)/c1cccnc1 | > 200 | > 80 | –
69 | N#CCc1c[nH]c2ccccc12 | > 80 | > 80 | –
70 | N#C/C(=C\c1c[nH]c2cc(F)ccc12)C(=O)O | > 80 | > 80 | –
71 | Fc1ccc2c(/C=C/c3cccc(Br)c3)c[nH]c2c1 | > 200 | > 200 | –
72 | Oc1ccc2c(/C=C/c3cccnc3)c[nH]c2c1 | > 200 | > 200 | –
73 | Cc1[nH]c2ccccc2c1/C=C/c1cccnc1 | > 200 | > 200 | –
74 | N#C/C=C/c1c[nH]c2ccccc12 | 13 | > 80 | –
